Measurements: ChEMBL document CHEMBL1126564, “Synthesis and antimicrobial evaluation of a series of 7-[3-amino (or aminomethyl)-4-aryl (or cyclopropyl)-1-pyrrolidinyl]-4-quinolone- and -1,8-naphthyridone-3-carboxylic acids” (1993)
Values after ≈ are worked out from the molar mass of the structure shown.

Key:
Assay type in all cases: functional
[1] = test system: Enterobacter cloacae; assay: Minimum inhibitory concentration against […] MA-2646; conditions: Enterobacter cloacae; read-out: MIC
Summary of the method: (§1)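 Standard microdilution method against a panel of five Gram-negative and five Gram-positive bacterial strains. The MIC (µg/mL) was recorded for each strain.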

[2] = test system: Escherichia coli; assay: Minimum inhibitory concentration against Escherichia coli Vogel; conditions: Escherichia coli; read-out: MIC; summary of the method: as §1
[3] = test system: Pseudomonas aeruginosa; assay: Minimum inhibitory concentration against Pseudomonas aeruginosa UI-18; conditions: Pseudomonas aeruginosa; read-out: MIC; summary of the method: as §1
[4] = test system: Streptococcus pneumoniae; assay: Minimum inhibitory concentration against Streptococcus pneumoniae SV-1; conditions: Streptococcus pneumoniae; read-out: MIC; summary of the method: as §1
[5] = test system: Staphylococcus aureus; assay: Minimum inhibitory concentration against Staphylococcus aureus H-228; conditions: Staphylococcus aureus; read-out: MIC; summary of the method: as §1
[6] = test system: Providencia rettgeri; assay: Minimum inhibitory concentration against Providencia rettgeri M-1771; conditions: Providencia rettgeri; read-out: MIC; summary of the method: as §1
[7] = test system: Klebsiella pneumoniae; assay: Minimum inhibitory concentration against Klebsiella pneumoniae MGH-2; conditions: Klebsiella pneumoniae; read-out: MIC; summary of the method: as §1
[8] = test system: Staphylococcus aureus; assay: Minimum inhibitory concentration against Staphylococcus aureus UC-76; conditions: Staphylococcus aureus; read-out: MIC; summary of the method: as §1
[9] = test system: Enterococcus faecalis; assay: Minimum inhibitory concentration against […] MGH-2; conditions: Enterococcus faecalis; read-out: MIC; summary of the method: as §1
[10] = test system: Streptococcus pyogenes; assay: Minimum inhibitory concentration against Streptococcus pyogenes C-203; conditions: Streptococcus pyogenes; read-out: MIC; summary of the method: as §1

Row | Compound | MIC [1] [µg/mL] | MIC [2] [µg/mL] | MIC [3] [µg/mL] | MIC [4] [µg/mL] | MIC [5] [µg/mL] | MIC [6] [µg/mL] | MIC [7] [µg/mL] | MIC [8] [µg/mL] | MIC [9] [µg/mL] | MIC [10] [µg/mL]
1 | NC1CN(c2c(F)cc3c(=O)c(C(=O)O)cn(C4CC4)c3c2F)CC1c1ccc(Cl)c(Cl)c1 (trans isomer) | 0.2 (≈ 0.405 µM) | 0.1 (≈ 0.202 µM) | 1.6 (≈ 3.24 µM) | 0.1 (≈ 0.202 µM) | 0.05 (≈ 0.101 µM) | 0.2 (≈ 0.405 µM) | 0.2 (≈ 0.405 µM) | 0.013 (≈ 0.0263 µM) | 0.1 (≈ 0.202 µM) | 0.1 (≈ 0.202 µM)
2 | NCC1CN(c2c(F)c(N)c3c(=O)c(C(=O)O)cn(C4CC4)c3c2F)CC1c1ccc(N)cc1 (trans isomer) | 0.1 (≈ 0.213 µM) | 0.1 (≈ 0.213 µM) | 0.8 (≈ 1.7 µM) | 0.013 (≈ 0.0277 µM) | 0.025 (≈ 0.0532 µM) | 0.2 (≈ 0.426 µM) | 0.2 (≈ 0.426 µM) | 0.006 (≈ 0.0128 µM) | 0.025 (≈ 0.0532 µM) | 0.025 (≈ 0.0532 µM)
3 | Nc1c(F)c(N2CC(N)C(c3ccc(O)cc3)C2)c(F)c2c1c(=O)c(C(=O)O)cn2C1CC1 (trans isomer) | 0.05 (≈ 0.11 µM) | 0.05 (≈ 0.11 µM) | 0.8 (≈ 1.75 µM) | 0.05 (≈ 0.11 µM) | 0.05 (≈ 0.11 µM) | 0.1 (≈ 0.219 µM) | 0.05 (≈ 0.11 µM) | 0.013 (≈ 0.0285 µM) | 0.05 (≈ 0.11 µM) | 0.1 (≈ 0.219 µM)
4 | NCc1cccc(C2CN(c3nc4c(cc3F)c(=O)c(C(=O)O)cn4C3CC3)CC2CN)c1 (trans isomer) | 3.1 (≈ 6.87 µM) | 3.1 (≈ 6.87 µM) | 12.5 (≈ 27.7 µM) | 0.8 (≈ 1.77 µM) | 3.1 (≈ 6.87 µM) | 6.3 (≈ 14 µM) | 3.1 (≈ 6.87 µM) | 0.8 (≈ 1.77 µM) | 1.6 (≈ 3.54 µM) | 0.2 (≈ 0.443 µM)
5 | NCC1CN(c2c(F)c(N)c3c(=O)c(C(=O)O)cn(C4CC4)c3c2F)CC1c1ccccc1 (trans isomer) | 0.05 (≈ 0.11 µM) | 0.025 (≈ 0.055 µM) | 0.8 (≈ 1.76 µM) | 0.003 (≈ 0.0066 µM) | 0.006 (≈ 0.0132 µM) | 0.1 (≈ 0.22 µM) | 0.05 (≈ 0.11 µM) | 0.003 (≈ 0.0066 µM) | 0.013 (≈ 0.0286 µM) | 0.006 (≈ 0.0132 µM)
6 | CC(C)c1ccc(C2CN(c3nc4c(cc3F)c(=O)c(C(=O)O)cn4C3CC3)CC2N)cc1 (trans isomer) | 0.8 (≈ 1.78 µM) | 0.4 (≈ 0.888 µM) | 6.3 (≈ 14 µM) | 0.4 (≈ 0.888 µM) | 0.2 (≈ 0.444 µM) | 1.6 (≈ 3.55 µM) | 0.8 (≈ 1.78 µM) | 0.1 (≈ 0.222 µM) | 0.4 (≈ 0.888 µM) | 0.4 (≈ 0.888 µM)
7 | COc1ccccc1C1CN(c2c(F)cc3c(=O)c(C(=O)O)cn(C4CC4)c3c2F)CC1N (trans isomer) | 0.4 (≈ 0.878 µM) | 0.2 (≈ 0.439 µM) | 3.1 (≈ 6.81 µM) | 0.1 (≈ 0.22 µM) | 0.05 (≈ 0.11 µM) | 0.8 (≈ 1.76 µM) | 0.4 (≈ 0.878 µM) | 0.025 (≈ 0.0549 µM) | 0.1 (≈ 0.22 µM) | 0.1 (≈ 0.22 µM)
8 | COc1ccc(C2CN(c3nc4c(cc3F)c(=O)c(C(=O)O)cn4C3CC3)CC2N)cc1 (trans isomer) | 0.1 (≈ 0.228 µM) | 0.1 (≈ 0.228 µM) | 1.6 (≈ 3.65 µM) | 0.1 (≈ 0.228 µM) | 0.1 (≈ 0.228 µM) | 0.4 (≈ 0.912 µM) | 0.2 (≈ 0.456 µM) | 0.05 (≈ 0.114 µM) | 0.2 (≈ 0.456 µM) | 0.1 (≈ 0.228 µM)
9 | CN(C)c1ccc(C2CN(c3nc4c(cc3F)c(=O)c(C(=O)O)cn4C3CC3)CC2N)cc1 (trans isomer) | 0.2 (≈ 0.443 µM) | 0.2 (≈ 0.443 µM) | 3.1 (≈ 6.87 µM) | 0.2 (≈ 0.443 µM) | 0.05 (≈ 0.111 µM) | 0.4 (≈ 0.886 µM) | 0.4 (≈ 0.886 µM) | 0.025 (≈ 0.0554 µM) | 0.2 (≈ 0.443 µM) | 0.2 (≈ 0.443 µM)

Continued by falling MIC [1], values first:

Row | MIC [1] [µg/mL] | MIC [2] [µg/mL] | MIC [3] [µg/mL] | MIC [4] [µg/mL] | MIC [5] [µg/mL] | MIC [6] [µg/mL] | MIC [7] [µg/mL] | MIC [8] [µg/mL] | MIC [9] [µg/mL] | MIC [10] [µg/mL] | Compound
10 | 1.6 (≈ 3.42 µM) | 1.6 (≈ 3.42 µM) | 6.3 (≈ 13.4 µM) | 0.2 (≈ 0.427 µM) | 1.6 (≈ 3.42 µM) | 3.1 (≈ 6.62 µM) | 1.6 (≈ 3.42 µM) | 0.2 (≈ 0.427 µM) | 0.8 (≈ 1.71 µM) | 0.1 (≈ 0.213 µM) | NCc1cccc(C2CN(c3c(F)cc4c(=O)c(C(=O)O)cn(C5CC5)c4c3F)CC2CN)c1 (trans isomer)
11 | 0.4 (≈ 0.858 µM) | 0.4 (≈ 0.858 µM) | 3.1 (≈ 6.65 µM) | 0.8 (≈ 1.72 µM) | 0.2 (≈ 0.429 µM) | 0.8 (≈ 1.72 µM) | 0.4 (≈ 0.858 µM) | 0.1 (≈ 0.214 µM) | 0.4 (≈ 0.858 µM) | 0.8 (≈ 1.72 µM) | COC(=O)c1ccc(C2CN(c3nc4c(cc3F)c(=O)c(C(=O)O)cn4C3CC3)CC2N)cc1 (trans isomer)
12 | 0.4 (≈ 0.838 µM) | 0.4 (≈ 0.838 µM) | 3.1 (≈ 6.49 µM) | 0.2 (≈ 0.419 µM) | 0.1 (≈ 0.21 µM) | 0.8 (≈ 1.68 µM) | 0.4 (≈ 0.838 µM) | 0.05 (≈ 0.105 µM) | 0.2 (≈ 0.419 µM) | 0.4 (≈ 0.838 µM) | NC1CN(c2nc3c(cc2F)c(=O)c(C(=O)O)cn3C2CC2)CC1c1ccc(Cl)c(Cl)c1 (trans isomer)
13 | 0.2 (≈ 0.451 µM) | 0.2 (≈ 0.451 µM) | 3.1 (≈ 6.99 µM) | 0.8 (≈ 1.8 µM) | 1.6 (≈ 3.61 µM) | 0.8 (≈ 1.8 µM) | 0.4 (≈ 0.902 µM) | 0.2 (≈ 0.451 µM) | 0.8 (≈ 1.8 µM) | 0.8 (≈ 1.8 µM) | CCOC(=O)C1CC1C1CN(c2cc3c(cc2F)c(=O)c(C(=O)O)cn3C2CC2)CC1N (trans isomer)
14 | 0.1 (≈ 0.218 µM) | 0.1 (≈ 0.218 µM) | 1.6 (≈ 3.49 µM) | 0.1 (≈ 0.218 µM) | 0.025 (≈ 0.0545 µM) | 0.2 (≈ 0.436 µM) | 0.1 (≈ 0.218 µM) | 0.013 (≈ 0.0284 µM) | 0.1 (≈ 0.218 µM) | 0.1 (≈ 0.218 µM) | Nc1c(F)c(N2CC(N)C(c3ccc(F)cc3)C2)c(F)c2c1c(=O)c(C(=O)O)cn2C1CC1 (trans isomer)
